This note sets out measurements from ChEMBL document CHEMBL5649168, “Discovery of a selective catalytic p300/CBP inhibitor that targets lineage-specific tumours” (Nature, 2017).

Data set [1] deals with T1, Histone acetyltransferase p300 (Homo sapiens, UniProt Q09472). Put plainly: Inhibition of p300 HAT domain (unknown origin) using Biotin-C6-GRGKGGKGLGKGGAK as substrate pretreated with enzyme for 30 mins followed by incubation with substrate for 1 hr by radiometric scintillation proximity assay. A general note: Scintillation proximity formats need no separation of bound from free tracer.
T1 sequence (Q09472 whole entry, the tested form may be a part): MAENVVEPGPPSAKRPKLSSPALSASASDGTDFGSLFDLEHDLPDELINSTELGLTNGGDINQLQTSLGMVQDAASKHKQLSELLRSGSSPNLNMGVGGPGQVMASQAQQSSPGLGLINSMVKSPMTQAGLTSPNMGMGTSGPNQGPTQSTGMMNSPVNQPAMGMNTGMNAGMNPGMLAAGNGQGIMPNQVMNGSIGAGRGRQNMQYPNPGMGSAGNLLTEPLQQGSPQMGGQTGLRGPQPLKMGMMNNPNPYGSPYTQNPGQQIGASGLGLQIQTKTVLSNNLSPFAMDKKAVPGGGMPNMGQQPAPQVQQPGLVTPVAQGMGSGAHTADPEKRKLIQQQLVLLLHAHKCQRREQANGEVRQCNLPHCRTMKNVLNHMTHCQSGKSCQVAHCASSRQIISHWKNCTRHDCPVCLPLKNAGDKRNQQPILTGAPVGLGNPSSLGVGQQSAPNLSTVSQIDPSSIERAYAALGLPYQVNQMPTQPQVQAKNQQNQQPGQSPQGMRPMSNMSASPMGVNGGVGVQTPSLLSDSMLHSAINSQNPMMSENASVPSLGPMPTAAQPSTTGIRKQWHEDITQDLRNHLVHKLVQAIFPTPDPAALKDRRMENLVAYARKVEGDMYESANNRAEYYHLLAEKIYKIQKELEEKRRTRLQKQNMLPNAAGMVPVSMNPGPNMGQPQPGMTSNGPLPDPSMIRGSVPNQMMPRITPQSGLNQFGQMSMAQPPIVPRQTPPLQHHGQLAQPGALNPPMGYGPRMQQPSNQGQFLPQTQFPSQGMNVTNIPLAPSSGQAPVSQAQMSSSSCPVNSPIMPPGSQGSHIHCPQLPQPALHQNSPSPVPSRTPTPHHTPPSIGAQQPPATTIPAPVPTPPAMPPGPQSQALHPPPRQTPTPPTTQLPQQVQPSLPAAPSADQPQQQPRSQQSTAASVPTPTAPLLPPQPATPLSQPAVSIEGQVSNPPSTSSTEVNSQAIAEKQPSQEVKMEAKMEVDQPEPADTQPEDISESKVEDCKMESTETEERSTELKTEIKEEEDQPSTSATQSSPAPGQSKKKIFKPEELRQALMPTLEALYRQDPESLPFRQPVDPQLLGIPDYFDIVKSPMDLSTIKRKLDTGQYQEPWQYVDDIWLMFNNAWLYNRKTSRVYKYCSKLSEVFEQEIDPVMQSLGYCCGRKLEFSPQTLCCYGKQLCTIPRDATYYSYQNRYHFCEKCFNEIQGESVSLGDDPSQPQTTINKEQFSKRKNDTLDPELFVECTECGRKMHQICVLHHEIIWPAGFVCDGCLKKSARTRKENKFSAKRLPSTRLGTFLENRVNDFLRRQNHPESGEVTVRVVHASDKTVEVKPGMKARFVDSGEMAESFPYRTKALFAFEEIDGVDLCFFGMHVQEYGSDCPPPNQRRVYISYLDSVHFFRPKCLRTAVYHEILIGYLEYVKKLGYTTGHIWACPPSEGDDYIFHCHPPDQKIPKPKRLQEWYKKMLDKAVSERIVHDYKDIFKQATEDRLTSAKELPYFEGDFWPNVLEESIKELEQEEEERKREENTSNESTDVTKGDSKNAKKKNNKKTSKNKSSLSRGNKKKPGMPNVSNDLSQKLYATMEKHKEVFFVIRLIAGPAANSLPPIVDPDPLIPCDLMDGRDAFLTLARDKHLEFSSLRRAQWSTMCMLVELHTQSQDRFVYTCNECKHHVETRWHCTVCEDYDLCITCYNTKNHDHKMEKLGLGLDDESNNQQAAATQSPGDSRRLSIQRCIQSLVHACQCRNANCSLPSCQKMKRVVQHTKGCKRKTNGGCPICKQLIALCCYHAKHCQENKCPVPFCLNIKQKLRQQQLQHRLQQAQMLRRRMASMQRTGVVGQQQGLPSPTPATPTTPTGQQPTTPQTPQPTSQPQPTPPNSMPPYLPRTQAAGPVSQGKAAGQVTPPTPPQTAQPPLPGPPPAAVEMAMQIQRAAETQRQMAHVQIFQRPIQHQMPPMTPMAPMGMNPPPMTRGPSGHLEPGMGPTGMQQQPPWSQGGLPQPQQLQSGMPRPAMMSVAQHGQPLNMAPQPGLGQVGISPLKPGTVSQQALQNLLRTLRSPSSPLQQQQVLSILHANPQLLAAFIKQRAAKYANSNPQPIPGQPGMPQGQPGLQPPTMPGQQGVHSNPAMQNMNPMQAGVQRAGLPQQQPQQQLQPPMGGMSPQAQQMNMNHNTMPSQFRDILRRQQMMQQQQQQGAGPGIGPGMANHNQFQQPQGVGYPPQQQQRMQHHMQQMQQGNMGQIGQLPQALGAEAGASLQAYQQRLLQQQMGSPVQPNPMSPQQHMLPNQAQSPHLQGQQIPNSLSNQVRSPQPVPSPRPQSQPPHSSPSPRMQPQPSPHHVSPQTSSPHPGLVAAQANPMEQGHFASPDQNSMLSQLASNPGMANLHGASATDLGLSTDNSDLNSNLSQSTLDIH

The target in data set [2] is T2, CREB-binding protein/Histone acetyltransferase p300 (Homo sapiens, UniProt Q09472+Q92793). Conditions: 22Rv1, dose 0.3-3 mM.
T2 sequence (Q09472 whole entry, looked up, the tested form may be a part): as the sequence (Q09472 whole entry, the tested form may be a part) above
T2 sequence (Q92793 whole entry, looked up, the tested form may be a part): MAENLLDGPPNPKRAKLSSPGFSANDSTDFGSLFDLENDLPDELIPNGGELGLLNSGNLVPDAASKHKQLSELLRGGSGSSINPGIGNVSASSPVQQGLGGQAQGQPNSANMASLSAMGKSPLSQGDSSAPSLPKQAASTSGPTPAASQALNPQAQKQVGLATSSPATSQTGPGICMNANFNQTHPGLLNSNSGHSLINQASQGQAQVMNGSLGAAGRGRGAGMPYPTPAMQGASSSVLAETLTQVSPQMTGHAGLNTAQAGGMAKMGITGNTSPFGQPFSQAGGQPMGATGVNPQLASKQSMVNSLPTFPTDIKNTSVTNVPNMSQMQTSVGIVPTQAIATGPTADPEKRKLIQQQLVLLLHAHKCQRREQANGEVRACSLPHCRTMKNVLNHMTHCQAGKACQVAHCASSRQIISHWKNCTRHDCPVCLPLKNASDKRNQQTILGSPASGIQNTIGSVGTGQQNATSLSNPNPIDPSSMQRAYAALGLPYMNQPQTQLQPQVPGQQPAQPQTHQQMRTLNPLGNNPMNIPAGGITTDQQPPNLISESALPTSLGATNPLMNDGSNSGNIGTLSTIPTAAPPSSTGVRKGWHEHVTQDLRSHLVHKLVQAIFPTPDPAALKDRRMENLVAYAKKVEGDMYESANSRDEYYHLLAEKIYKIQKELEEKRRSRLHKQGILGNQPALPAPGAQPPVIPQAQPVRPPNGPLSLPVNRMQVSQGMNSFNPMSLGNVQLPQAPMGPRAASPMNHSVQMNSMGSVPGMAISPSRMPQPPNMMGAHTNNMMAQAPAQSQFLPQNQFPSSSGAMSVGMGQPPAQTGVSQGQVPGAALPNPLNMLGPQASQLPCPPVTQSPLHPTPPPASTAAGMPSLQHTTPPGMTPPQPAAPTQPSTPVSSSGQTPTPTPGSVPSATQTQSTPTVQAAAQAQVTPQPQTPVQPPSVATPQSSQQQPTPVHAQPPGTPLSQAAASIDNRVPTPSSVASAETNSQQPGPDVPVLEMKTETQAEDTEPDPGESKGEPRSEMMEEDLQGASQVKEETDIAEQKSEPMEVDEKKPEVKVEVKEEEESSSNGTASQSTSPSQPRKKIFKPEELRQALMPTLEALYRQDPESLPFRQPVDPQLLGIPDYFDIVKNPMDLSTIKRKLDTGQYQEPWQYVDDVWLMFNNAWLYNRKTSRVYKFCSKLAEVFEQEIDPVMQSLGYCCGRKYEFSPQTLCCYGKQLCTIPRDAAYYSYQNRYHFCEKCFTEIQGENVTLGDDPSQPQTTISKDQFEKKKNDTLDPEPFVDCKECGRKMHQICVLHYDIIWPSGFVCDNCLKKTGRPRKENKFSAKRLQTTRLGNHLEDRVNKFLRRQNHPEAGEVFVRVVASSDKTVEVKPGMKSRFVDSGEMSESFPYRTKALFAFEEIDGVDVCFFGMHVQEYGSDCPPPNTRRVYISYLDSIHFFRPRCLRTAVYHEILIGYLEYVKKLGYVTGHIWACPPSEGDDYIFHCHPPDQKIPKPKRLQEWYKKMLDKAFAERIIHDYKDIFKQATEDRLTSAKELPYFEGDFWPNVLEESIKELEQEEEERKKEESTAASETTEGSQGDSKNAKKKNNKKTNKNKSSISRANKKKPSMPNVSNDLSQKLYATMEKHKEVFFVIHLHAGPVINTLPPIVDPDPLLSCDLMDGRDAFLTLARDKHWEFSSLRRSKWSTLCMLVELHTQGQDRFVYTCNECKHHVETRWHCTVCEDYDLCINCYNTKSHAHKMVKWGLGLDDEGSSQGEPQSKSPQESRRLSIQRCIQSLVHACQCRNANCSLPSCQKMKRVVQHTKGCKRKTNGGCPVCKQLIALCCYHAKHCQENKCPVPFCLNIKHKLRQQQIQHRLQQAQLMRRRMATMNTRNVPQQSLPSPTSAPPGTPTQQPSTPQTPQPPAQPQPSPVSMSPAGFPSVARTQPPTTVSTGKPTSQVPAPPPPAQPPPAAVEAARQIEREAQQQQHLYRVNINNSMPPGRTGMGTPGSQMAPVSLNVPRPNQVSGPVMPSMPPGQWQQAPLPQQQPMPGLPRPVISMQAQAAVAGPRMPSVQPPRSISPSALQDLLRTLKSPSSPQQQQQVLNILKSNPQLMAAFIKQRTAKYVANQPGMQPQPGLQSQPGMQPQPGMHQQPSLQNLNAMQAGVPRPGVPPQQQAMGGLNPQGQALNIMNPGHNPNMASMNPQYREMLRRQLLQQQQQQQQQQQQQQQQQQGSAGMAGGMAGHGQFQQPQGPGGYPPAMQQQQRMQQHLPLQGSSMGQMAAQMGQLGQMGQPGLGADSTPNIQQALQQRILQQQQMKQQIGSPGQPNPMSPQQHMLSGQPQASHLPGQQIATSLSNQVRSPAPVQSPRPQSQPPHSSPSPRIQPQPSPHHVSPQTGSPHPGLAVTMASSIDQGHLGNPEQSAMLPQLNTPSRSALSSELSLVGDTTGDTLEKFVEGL
Data set [3] deals with T1, Histone acetyltransferase p300. Put plainly: Binding affinity to recombinant human p300 HAT domain expressed in Escherichia coli BL21-CodonPlus(DE3)-RIL cells assessed as dissociation constant using CMLVELHTQSQDRF as substrate by surface plasmon resonance analysis. Background: SPR reads the build-up and loss of mass on a sensor chip optically.
For data set [4] the target is unchanged. Put plainly: Inhibition of N-terminal 6His-Flag tagged p300-BHC domain (1036 to 1822 residues) (unknown origin) expressed in Sf9 cells using the Bac-to-Bac baculovirus system under EDTA-free condition using biotinylated synthetic Histone-H4 peptide incubated for 30 mins followed by substrate addition and measured after 1hr by TR-FRET assay. The method, boiled down: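 TR-FRET acetylation of biotinylated histone H4 peptide. Buffer: 100 mM HEPES pH 7.9, 100 mM KCl, 40 µg/mL BSA, 1 mM DTT, 0.01% Triton X-100. The EDTA-free run used protein purified without EDTA and buffer without EDTA. Enzyme at 0.6 nM was preincubated 30 min with compound (3-fold series, 50 µM to 0.00075 µM). Substrates were 2 µM peptide and 0.5 µM acetyl-CoA, 1 h at room temperature. Read by Eu-anti-acetyl-H4 / ULight-streptavidin; IC50 from sigmoidal fit.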

A further data set concerns the target MAO-A (Homo sapiens, UniProt P21397). The data set can be described thus: Inhibition of MAO-A (unknown origin) at 10 uM by radioligand binding assay relative to control.
The target in data set [5] is T2, CREB-binding protein/Histone acetyltransferase p300. The data set can be described thus: Inhibition of p300/CBP in human PC-3 cells assessed as reduction in H3K27Ac level incubated for 3 hrs by Hoechst 33342 staining based high content microscopy analysis. Type of data set: cell-based. The method, boiled down: (§1)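 PC-3 cells were plated overnight on collagen I-coated plates. They were treated with an 8-point half-log series from 10 µM, then fixed in 10% formaldehyde, permeabilized in 0.1% Triton X-100 and blocked in 1% BSA. Mean intensity was imaged over 15 fields per well; EC50 from sigmoidal fit.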

Data set [6] shares this target. Put plainly: Inhibition of p300/CBP in human PC-3 cells assessed as reduction in H3K9Ac level incubated for 3 hrs by Hoechst 33342 staining based high content microscopy analysis. The data set is classed as cell-based. The method, boiled down: as §1
Data set [7] has the same target. Put plainly: Inhibition of p300/CBP in human 22Rv1 cells assessed as reduction in H3K27Ac level incubated for 24 hrs by Hoechst 33342 staining based high content microscopy analysis. The data set is classed as cell-based. In a few lines:
(§2)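 Cells received an 8-point half-log dilution series from 10 µM. They were then fixed in 10% formaldehyde (10 min, RT), permeabilised with 0.1% Triton X-100 and blocked with 1% BSA for 1 h. Primary antibodies were applied overnight at 4 °C, followed by Alexa488 anti-rabbit, Alexa555 anti-mouse and Hoechst 33342 for 1 h. Fifteen fields per well were imaged and average mean intensity taken. EC50 came from a sigmoidal fit.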

The target is the same in data set [8]. Put plainly: Inhibition of p300/CBP in human 22Rv1 cells assessed as reduction in H3K18Ac level incubated for 3 hrs by Hoechst 33342 staining based high content microscopy analysis. Type of data set: cell-based. In a few lines: as §2
Data set [9] shares this target. The data set can be described thus: Inhibition of p300/CBP in human 22Rv1 cells assessed as reduction in H3K9Ac level incubated for 3 hrs by Hoechst 33342 staining based high content microscopy analysis. The data set is classed as cell-based. In a few lines: as §2
The target of data set [10] is Ca2+ channel (L, dihydropyridine site) (Homo sapiens, UniProt O60840+Q01668+Q13698+Q13936). The data set can be described thus: Inhibition of Ca2+ channel (L, dihydropyridine site) (unknown origin) at 10 uM by radioligand binding assay relative to control. Type of data set: protein assay.
Data set [11] addresses T2, CREB-binding protein/Histone acetyltransferase p300. The data set can be described thus: Inhibition of p300/CBP in human 22Rv1 cells assessed as reduction in H3K9Ac level incubated for 1 hr by Hoechst 33342 staining based high content microscopy analysis. Type of data set: cell-based. The method, boiled down: as §2
Data set [12] shares this target. Put plainly: Inhibition of p300/CBP in human 22Rv1 cells assessed as reduction in H3K18Ac level incubated for 24 hrs by Hoechst 33342 staining based high content microscopy analysis. Type of data set: cell-based. The method, boiled down: as §2
The next data set addresses MAO-B (Homo sapiens, UniProt P27338). The data set can be described thus: Inhibition of human recombinant MAO-B at 10 uM by radioligand binding assay relative to control.
The target of data set [13] is T2, CREB-binding protein/Histone acetyltransferase p300. Put plainly: Inhibition of p300/CBP in human 22Rv1 cells assessed as reduction in H3K18Ac level incubated for 1 hr by Hoechst 33342 staining based high content microscopy analysis. The data set is classed as cell-based. In a few lines: as §2
For data set [14] the target is unchanged. The data set can be described thus: Inhibition of p300/CBP in human 22Rv1 cells assessed as reduction in H3K9Ac level incubated for 24 hrs by Hoechst 33342 staining based high content microscopy analysis. Type of data set: cell-based. The method, boiled down: as §2
A further data set concerns the target CREB-binding protein (Homo sapiens, UniProt Q92793). The data set can be described thus: Inhibition of N-terminal 6His-Flag tagged CBP-BHC domain (1072 to 1859 residues) (unknown origin) expressed in Sf9 cells using the Bac-to-Bac baculovirus system under EDTA-free condition using biotinylated synthetic Histone-H4 peptide incubated for 30 mins followed by substrate addition and measured after 1hr by TR-FRET assay.

Data set [15] has as its target T2, CREB-binding protein/Histone acetyltransferase p300. The data set can be described thus: Inhibition of p300/CBP in human PC-3 cells assessed as reduction in H3K18Ac level incubated for 3 hrs by Hoechst 33342 staining based high content microscopy analysis. The data set is classed as cell-based.

Molecules are shown by their SMILES. Calls of active or inactive are those of the source. The rule behind the calls is not given here.

CREB-binding protein, sequence (Q92793 whole entry, the tested form may be a part): as the sequence (Q92793 whole entry, looked up, the tested form may be a part) above

In the case of `CC(C1CC1)N(Cc1ccccc1)C(=O)CN1C(=O)NC(Cc2c[nH]c3ccccc23)C1=O` (stereo not drawn), the IC50 in data set [1] worked out at 5.1 µM.

`CNC(=O)c1ccc(N2C(=S)N(c3ccc(C#N)c(C(F)(F)F)c3)C(=O)C2(C)C)cc1F`: the inhibition entry in data set [2] was “inactive”.

For the compound `C=C(C)[C@H](CC=C(C)C)C[C@]12C[C@H](CC=C(C)C)C(C)(C)[C@](CC=C(C)C)(C(=O)C(C(=O)c3ccc(O)c(O)c3)=C1O)C2=O`, the IC50 in data set [1] turned out to be 5 µM.

Take `NS(=O)(=O)c1ccc(NC(=O)CN2C(=O)SC(=C3CCCCC3)C2=O)cc1`: in data set [1], the IC50 came to 11.5 µM.

On to `CNC(=O)Nc1ccc2c(c1)[C@@]1(CC2)OC(=O)N(CC(=O)N(Cc2ccc(F)cc2)[C@@H](C)C(F)(F)F)C1=O` [A-486], for which the Kd in [3] was 20 µM. The IC50 in data set [4] is greater than 10 µM; in data set [1], greater than 50 µM; on CREB-binding protein, 9.03 µM. Besides, the inhibition at 10 µM on MAO-A was 7%; in data set [10], -3%; at MAO-B, 0%. Moreover, the EC50 in data set [5], in data set [6] and in data set [15] was greater than 10 µM throughout. Moreover, the inhibition entry in data set [5] and in data set [6] was “inactive” in each case. Moreover, the INH in data set [7], in data set [8], in data set [9], in data set [11], in data set [12] and in [13] was greater than 10 µM in each case. Also, the INH in data set [14] was greater than 10 µM.

As a reminder, the IC50 is the concentration at which inhibition is half-maximal. One may read the inhibition as the change of the read-out against control, counted positive when it falls. By Kd is commonly meant the constant that tells how readily two partners part at equilibrium. As usually defined, the EC50 is the concentration needed to bring the measured effect to its halfway point.
